This passage reports Inhibition, inhibition and Relative potency results from ChEMBL document CHEMBL1121800, “Fibrin Polymerization. 1. Alkylating peptide inhibitors of fibrin polymerization” (1981).

Holding throughout (assay type): functional
Assay [1] in a line: Compound was evaluated for its ability to inhibit the thrombin-initiated clotting time of citreated human plasma. Further details: concentration or dose not given beside the values. The gist of the method: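 Bovine thrombin in saline, dosed to give a 20 s clot, added to 200 µL citrated human plasma plus 100 µL saline containing peptide at 37 °C. Time to first clot recorded. Chlorambucil peptides came from DMSO stock diluted in saline; optional 15 min, 4 °C preincubation with plasma or thrombin. Molar activity from dose-response slope versus reference, with molarity from amino acid analysis.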

The species named for assay [2] is Homo sapiens. As to the kind of experiment: Compound was evaluated for its ability to inhibit fibrin polymerization. Also noted: concentration or dose not given beside the values. As to conditions: dose or concentration not given here. The method, boiled down: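 Fibrin monomer from human fibrinogen (8.3 mg protein/mL solution) diluted into phosphate buffer (80 mM, pH 6.3) containing peptide; reaggregation followed at 350 nm. Optional preincubation: peptide in 1 M NaBr/0.05 M NaOAc pH 5.3 with monomer, 15 min, room temperature, before buffer addition. Molar activity from linear dose-response slope versus reference tetrapeptide, averaged values.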

Assay [3] has as its target Prothrombin (Homo sapiens) (UniProt P00734). The assay can be described thus: Compound was evaluated for its ability to inhibit thrombin catalyzed amidolysis. As to conditions: concentration not given here. The gist of the method: (§1)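 Thrombin (0.5 unit) at 37 °C with 0.25 mL of 1 mM Tos-Gly-Pro-Arg-p-nitroanilide, 0.25 mL saline containing 2 mg/mL peptide, and 1.5 mL saline. Chromophore read at 405 nm. Where indicated, peptide and thrombin were preincubated 15 min at 4 °C before substrate addition.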

Assay [4] shares this target. As to the kind of experiment: Compound was evaluated for its ability to inhibit thrombin catalyzed amidolysis. As to conditions: concentration not given here. Further details: concentration or dose not given beside the values. The gist of the method:
as §1

Assay [5] can be described thus: Relative potency was determined.

Where a SMILES comes first, the peptide text is derived from it. [ ]: non-standard residue; d: D form. The star is where a group is joined. Phe(4-NO2) = N[C@@H](Cc1ccc([N+](=O)[O-])cc1)C(=O)O; Chlorambucil = O=C(CCCc1ccc(N(CCCl)CCCl)cc1)*; Phe(4-NH2) = Nc1ccc(C[C@H](N)C(=O)O)cc1

As to `N=C(N)NCCC[C@H](NC(=O)[C@@H]1CCCN1C(=O)CCCc1ccc(N(CCCl)CCCl)cc1)C(=O)N1CCC[C@H]1C(=O)O`, the Inhibition (as a rule, the share of the control response that was lost under treatment) in assay [1] is on record as 0%.
`N=C(N)NCCC[C@H](NC(=O)CCCc1ccc(N(CCCl)CCCl)cc1)C(=O)N1CCC[C@H]1C(=O)O` displayed an Inhibition in assay [1] of 0%.
As to `NCC(=O)N1CCC[C@H]1C(=O)N[C@@H](CCCN=C(N)N)C(=O)N1CCC[C@H]1C(=O)O`, in assay [1], the Inhibition was determined as 100%. Also, the figures for the inhibition in assay [2] and in assay [3] were 100% and 0%, respectively.
`N=C(N)NCCC[C@H](NC(=O)[C@@H]1CCCN1C(=O)CNC(=O)CCCc1ccc(N(CCCl)CCCl)cc1)C(=O)N1CCC[C@H]1C(=O)O` (Chlorambucil-GPRP-OH) had an Inhibition in assay [1] of 0%.
In the case of `NCC(=O)N1CCC[C@H]1C(=O)N[C@@H](CCCN=C(N)N)C(=O)N1CCC[C@H]1C(=O)N[C@@H](Cc1ccc(N)cc1)C(=O)O` (H-GPRP[Phe(4-NH2)]-OH), the Inhibition in assay [1] was 81%. In addition, the inhibition – broadly, the relative decrease from the control value, in per cent – is 105% in assay [2] and 0% in assay [4].
On to `NCC(=O)N1CCC[C@H]1C(=O)N[C@@H](CCCN=C(N)N)C(=O)N[C@@H](Cc1ccc(N)cc1)C(=O)O` (H-GPR[Phe(4-NH2)]-OH), for which the Inhibition in assay [1] is listed as 5%. Besides, the figures for the inhibition in assay [2] and in assay [4] were 22% and 0%, respectively. Moreover, the Relative potency in assay [5] was 0.22.
Regarding `NCC(=O)N1CCC[C@H]1C(=O)N[C@@H](Cc1ccc([N+](=O)[O-])cc1)C(=O)N1CCC[C@H]1C(=O)O` (H-GP[Phe(4-NO2)]P-OH), the Inhibition in assay [1] worked out at 0%. The inhibition in assay [4] came to 0%.
As for `NCC(=O)N[C@@H](Cc1ccc([N+](=O)[O-])cc1)C(=O)N[C@@H](CCCN=C(N)N)C(=O)N1CCC[C@H]1C(=O)O` (H-G[Phe(4-NO2)]RP-OH), in assay [1], the Inhibition is recorded as 10%. Also, the inhibition in assay [4] was 0%.
As to `NCC(=O)N1CCC[C@H]1C(=O)N[C@@H](CCCN=C(N)N)C(=O)N[C@@H](Cc1ccc([N+](=O)[O-])cc1)C(=O)O` (stereo in doubt; 9) [listing 1 of 2 here], the Inhibition in assay [1] is 2%.
In the case of `NCC(=O)N1CCC[C@H]1C(=O)N[C@@H](CCCN=C(N)N)C(=O)N[C@@H](Cc1ccc([N+](=O)[O-])cc1)C(=O)O` (stereo in doubt; 9) [listing 2 of 2 here], the inhibition in assay [2] and in assay [4] was 0% each time.
With `NCC(=O)N1CCC[C@H]1C(=O)N[C@@H](CCCN=C(N)N)C(=O)N1CCC[C@H]1C(=O)N[C@@H](Cc1ccc([N+](=O)[O-])cc1)C(=O)O` (stereo in doubt; 10) [listing 1 of 2 here], the Inhibition in assay [1] was 73%.
`NCC(=O)N1CCC[C@H]1C(=O)N[C@@H](CCCN=C(N)N)C(=O)N1CCC[C@H]1C(=O)N[C@@H](Cc1ccc([N+](=O)[O-])cc1)C(=O)O` (stereo in doubt; 10) [listing 2 of 2 here]: the inhibition in assay [2] came out at 88%; in assay [4] it was 0%. The same molecule displayed a Relative potency in assay [5] of 0.83.
As for `NCC(=O)N1CCC[C@H]1C(=O)N[C@@H](CCCN=C(N)N)C(=O)N[C@@H](Cc1ccc([N+](=O)[O-])cc1)C(=O)O` (stereo in doubt; 19) [listing 1 of 2 here], the Inhibition in assay [1] worked out at 14%.
Turning to `NCC(=O)N1CCC[C@H]1C(=O)N[C@@H](CCCN=C(N)N)C(=O)N[C@@H](Cc1ccc([N+](=O)[O-])cc1)C(=O)O` (stereo in doubt; 19) [listing 2 of 2 here], in assay [4], the inhibition was 0%.
Still for that read-out and setting: the figure for `NCC(=O)N1CCC[C@H]1C(=O)N[C@@H](CCCN=C(N)N)C(=O)N1CCC[C@H]1C(=O)N[C@@H](Cc1ccc([N+](=O)[O-])cc1)C(=O)O` (stereo in doubt; 20) is 0%.
